Rows were chosen to be rich in hits. Some 1.8% of all compounds tested hit in one or more screens of this group.
NPY Y2 blocker: blocks the human neuropeptide Y Y2 receptor; NPY-Y2 expressing cells, antagonist mode; 140,000 compounds, 0.99% hits; inhibition, % at 2.7 µM;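 note: 0% = vehicle with agonist challenge and 100% = reference antagonist with challenge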
NPY1 pot ag: potentiates or activates human NPY-Y1 receptor; activation, % at 3.6 µM; 220,000 compounds, 0.37% hits; P25929; NPY-Y1 expressing cells, potentiator/agonist activation; in the data active = activation above about 33%, passing the limit was not always enough;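 note: cells stimulated with NPY at EC10 then isoproterenol at EC100; 0% = low agonist plus stimulus and 100% = saturating agonist plus stimulus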
Target sequence (P25929 whole entry, looked up): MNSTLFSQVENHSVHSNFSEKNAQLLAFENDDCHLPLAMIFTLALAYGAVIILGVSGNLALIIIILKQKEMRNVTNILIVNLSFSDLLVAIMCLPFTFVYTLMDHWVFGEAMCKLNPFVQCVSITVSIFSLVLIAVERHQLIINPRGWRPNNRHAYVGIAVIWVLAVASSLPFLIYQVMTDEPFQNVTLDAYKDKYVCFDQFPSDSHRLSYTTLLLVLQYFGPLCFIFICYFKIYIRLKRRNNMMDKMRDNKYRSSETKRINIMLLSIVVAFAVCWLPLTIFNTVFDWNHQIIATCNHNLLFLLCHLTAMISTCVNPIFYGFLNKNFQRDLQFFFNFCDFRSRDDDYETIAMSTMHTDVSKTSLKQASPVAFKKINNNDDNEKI
NPY Y1 blocker: NPY-Y1 (human) receptor antagonism. P25929. HEK293-CNG Y1 cells, membrane potential fluorescence; NPY at EC95, then isoproterenol. inhibition, % at 3.6 µM. 200,000 compounds, 1% hits;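 active = inhibition above the campaign mean inhibition of all tested compounds plus 3 SD, cut at about 20% in these data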;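 note: 0% = DMSO wells given NPY plus isoproterenol and 100% = isoproterenol alone without NPY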
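material = HEK293 cells with Y1 receptor plus CNG channel | also added = NPY 25 nM then isoproterenol 1 µM plus Ro 20-1724 25 µM | schedule = dye 3 h, compound 60 min room temperature, stimulation 45 min | measured by = membrane potential fluorescence | benchmarks = high control isoproterenol alone, low control NPY with isoproterenol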
NPY2 pot ag: potentiators or agonists of human neuropeptide Y receptor Y2. AID 1359. activation, % at 3.6 µM. 220,000 compounds, 0.45% hits. cells expressing NPY-Y2, potentiator/agonist read-out; in the data active = activation above about 27%;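 note: cells stimulated with NPY near EC25 plus isoproterenol at EC100; 0% = vehicle plus submaximal agonist and 100% = vehicle plus saturating agonist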
NPY1 antag conf: confirmation of human neuropeptide Y receptor Y1 antagonists; inhibition, % at 3.6 µM; 1,200 compounds, 21% hits; HEK293-CNG NPY-Y1, membrane potential fluorescence, cAMP; NPY challenge against isoproterenol-raised cAMP; AID 1254; shares compounds with NPY Y1 blocker; in the data active = inhibition above about 20%;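 note: 0% = vehicle with agonist plus stimulus and 100% = stimulus alone without agonist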
NPY-Y2 antag ct: human NPY-Y2 antagonism in NPY-Y1 counter-screen. shares compounds with NPY Y1 blocker. 1,200 compounds, 28% hits. inhibition, % at 3.6 µM. AID 1255. HEK293 NPY-Y2 CNG membrane potential fluorescence; cells given NPY, then isoproterenol;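 note: 0% = DMSO with agonist challenge and 100% = reference antagonist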
The depositor's hits bear a star; · = no result shown. Cut-off read from the data, not from the text of the source, unless noted: active = inhibition above about 17%; inactive = the rest.

SMILES	NPY Y2 blocker	NPY1 pot ag	NPY Y1 blocker	NPY2 pot ag	NPY1 antag conf	NPY-Y2 antag ct
CCCn1c(=N)c(C(=O)NCc2ccc3c(c2)OCO3)cc2c(=O)n3cccc(C)c3nc21	2	7	5	-17	·	·
CCc1cccc(CC)c1NC(=O)CN1CC(C)SC1=NC1CCCCC1 (stereo not given)	13	4	34*	6	34*	17*
CC(C)(C)n1nnnc1CN(Cc1cccnc1)Cc1ccccc1Cl	5	-13	6	-2	·	·
Cc1ccc(-c2cc(C(F)(F)F)n3ncc(C(=O)O)c3n2)cc1	2	-2	21*	-10	2	3
O=C(Cc1n[nH]c(=O)c2ccccc12)OCC(=O)c1ccc2c(c1)OCCO2	6	-5	3	-1	·	·
CC(C)(CN1CCN(C(c2ccccc2)c2ccccc2)CC1)NS(=O)(=O)c1ccccc1	·	-10	·	-52	·	·
Cc1cc([N+](=O)[O-])cc(C)c1OCC(=O)N/N=C/c1ccc(OC(=O)c2ccccc2Br)cc1	0	13	1	17	·	·
CCOC(=O)c1ccc(NC(=O)C2(c3ccccc3)CCOCC2)cc1	1	-6	7	15	·	·
COc1ccc(F)cc1S(=O)(=O)N1CCC(C(N)=O)CC1	1	4	2	-5	·	·
N=c1n(Cc2ccccc2Cl)c2ccccc2n1CC(O)c1ccco1 (stereo not given)	·	6	28*	-7	15	25*
O=C(NN=C1CCCCC1)c1ccccc1OCc1ccc(F)cc1	5	-52	30*	-44	-2	3
COc1ccc(OC)c(C2=Nn3c(nnc3-c3cc(OC)c(OC)c(OC)c3)SC2)c1	6	-34	27*	-14	24*	29*
NC(=O)c1nc(-c2ccco2)nc2c1[nH]c(=O)n2-c1ccc(Cl)c(Cl)c1	·	-5	·	-3	·	·
Nc1c(C(=O)c2ccco2)oc2ccccc12	·	0	-3	-16	·	·
Cc1ccc(C(C)C)c(OCc2n[nH]c(=S)o2)c1	·	-9	23*	-23	6	10
CCc1ccc(S(=O)(=O)c2n[nH]n3c2nc(=O)c2ccccc23)cc1	12	-11	24*	-12	8	7
Cc1ccc(NC(=O)C(c2ccccc2)C2CCCC2)cc1 (stereo not given)	5	-33	24*	2	7	5
COc1ccc(C2c3[nH]c4ccccc4c3CCN2Cc2cccn2-c2ncccn2)cc1C (stereo not given)	·	-12	67*	-4	41*	32*
CCC(C)n1c(SCC(=O)NCc2ccco2)nnc1-c1cccc(S(=O)(=O)N2CCOCC2)c1 (stereo not given)	-1	6	5	-10	·	·
COc1ccc(-c2cc(-c3n[nH]c(=S)n3-c3ccccc3OC)[nH]n2)cc1	16	-66	32*	-15	37*	66*
COC(=O)c1c(C)oc(C)c1S(=O)(=O)NC(C)(C)C	·	16	·	-20	·	·
COc1ccc(-c2c[n+](CC(=O)OC3CC(C)CCC3C(C)C)c3n2CCC3)cc1 (stereo not given)	·	-47	75*	-7	61*	35*
Cc1ccc(S(=O)(=O)Cn2nnnc2C(C(C)C)N2CCSCC2)cc1 (stereo not given)	0	14	21*	3	0	2
CCN(c1cccc(C(F)(F)F)c1)S(=O)(=O)c1ccc2c(c1)CCN2C(=O)C1CC1	14	-50	24*	-8	14	13
CC(C)(C)c1ccc(CN(Cc2ccccc2)C(c2ccccn2)c2nnnn2C(C)(C)C)cc1 (stereo not given)	1	3	0	-10	·	·
SMILES	NPY Y2 blocker	NPY1 pot ag	NPY Y1 blocker	NPY2 pot ag	NPY1 antag conf	NPY-Y2 antag ct
Cc1cc(C[n+]2ncsc2N)c2ncccc2c1	·	-23	·	-36	·	·
CCCCN(CCCC)CC(O)COc1ccccc1C(=O)Nc1ccccc1 (stereo not given)	·	-22	46*	-26	18	18*
Cc1cc(C#N)c(C)c(SCc2[nH]nc3c2C(c2ccccc2)C(C#N)=C(N)O3)n1 (stereo not given)	8	-27	21*	-16	59*	39*
CCCc1ccc(OCC(=O)NNC(=O)c2cccnc2)cc1	·	-6	6	5	·	·
CCOC(=O)c1c(C)noc1CP(=O)(c1ccccc1)c1ccccc1	17	-22	31*	-13	16	9
COc1ccc(OC)c(CCNC(=O)CS(=O)(=O)Cc2nc(-c3ccccc3C)oc2C)c1	16	-41	21*	-47	7	7
O=C(CC1C(=O)NCCN1CC1CCCCC1)NCCc1ccc(F)cc1 (stereo not given)	·	-3	12	-10	·	·
N#CC1=C(Nc2ccccc2)SC=C(c2ccc(Cl)c(Cl)c2)N=C1N1CCOCC1	9	-26	25*	-2	8	14
CNNC(=S)Nc1cccc(C(F)(F)F)c1	·	-10	·	12	·	·
COc1ccccc1-n1c(SCC(N)=O)nnc1-c1ccccc1	4	13	-4	12	·	·
N#Cc1nc(Cc2ccccc2)oc1N1CCN(c2cccc(Cl)c2)CC1	0	-29	8	17	·	·
CCc1ccc(-c2ccc(SCC(=O)NCC3CCCO3)nn2)cc1 (stereo not given)	·	-5	-1	-11	·	·
CC(=O)c1cnc2n(c1=O)CCS2	·	2	0	7	·	·
CCOc1ccc(N=c2oc3cc(O)ccc3cc2C(=O)NCC2CCCO2)cc1 (stereo not given)	6	2	7	-3	·	·
COc1ccc(/C=C/C(=O)NC(=S)Nc2cc([N+](=O)[O-])ccc2O)cc1OC	·	12	1	-2	·	·
O=C(NNc1c(Cl)cccc1Cl)c1cccs1	·	-1	·	6	·	·
CC(C)Nc1nc(NC(C)C)nc(SCCOC(=O)Nc2ccc(Cl)cc2Cl)n1	10	-44	21*	-10	13	12
CCc1cccc(CC)c1NC(=O)COC(=O)C1(C)CC1(Cl)Cl (stereo not given)	·	-4	29*	-7	11	18*
N#CNC(=Nc1ccc(Cl)cc1)Oc1ccccc1	·	-7	·	-29	·	·
COCCNS(=O)(=O)c1ccc(OCC(=O)OC)c(Cl)c1	2	-6	2	1	·	·
c1ccc2c(c1)OCC(c1nnc3sc(-c4cnccn4)nn13)O2 (stereo not given)	3	-2	7	-3	·	·
CCOC(=O)CC(NC(=O)Cc1ccccc1)c1ccccc1Cl (stereo not given)	2	-24	6	4	·	·
OC(COc1c(F)cc(Br)cc1F)CN1CCN(c2ccc(F)cc2)CC1 (stereo not given)	7	-23	20*	2	4	9

High-throughput results from PubChem BioAssay.
